DNMT1 block: human DNMT1 methyltransferase inhibitors, primary screen, biochemical, molecular beacon, fluorescence, HinP1I cleavage, uHTS | AID 588458, 2011 | DNA (cytosine-5)-methyltransferase 1 (Homo sapiens), P26358 | inhibition (reported as % activation of signal), % at 10 µM | hit rate 0.83% among 360,000; in the data active = inhibition above about 50%
SUMO1 PPI mod: modulators of SUMO1 protein-protein interactions, primary screen, biochemical, uHTS | Small ubiquitin-related modifier 1 (Homo sapiens), P63165 | SUMO1 binding to a labelled peptide, TR-FRET, 1 h | inhibition, % at 20 µM | hit rate 0.33% among 360,000; in the data active = inhibition above about 37%
Target sequence (P63165 whole entry, looked up): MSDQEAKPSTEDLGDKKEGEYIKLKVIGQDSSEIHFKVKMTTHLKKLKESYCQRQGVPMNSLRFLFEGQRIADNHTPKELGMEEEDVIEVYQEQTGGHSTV
STEP block: STEP phosphatase inhibitors, primary screen, biochemical, fluorescence intensity, uHTS | recombinant STEP, OMFP fluorogenic substrate | hit rate 0.25% among 360,000 | inhibition, % at 20 µM | Tyrosine-protein phosphatase non-receptor type 5 (Homo sapiens), P54829;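 active = inhibition at 20 µM, scaled per plate between control wells, above about 37%, limit read from the data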
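Assay system: isolated STEP enzyme. Buffer or medium: pH 6.0 Bis-Tris with DTT and Tween 20. Also added: fluorogenic phosphatase substrate OMFP at 25 µM final. Dosing: 20 µM, 1% DMSO. Timing: 20 min reaction, room temperature, in the dark. Measured by: fluorescence intensity, excitation 480 nm, emission 540 nm. Evaluation: normalized % inhibition.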
Scp-1 inhibitor: Scp-1 phosphatase inhibitors, primary screen, biochemical, colorimetric, uHTS; Carboxy-terminal domain RNA polymerase II polypeptide A small phosphatase 1 (Homo …; Recombinant Scp1, phosphopeptide, malachite green phosphate absorbance; inhibition, % at 20 µM; hit rate 0.88% among 340,000; AID 493091, 2011;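 active = inhibition above about 50% at 20 µM, limit read from the data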
Target sequence (Q9GZU7 76-261 limits assumed): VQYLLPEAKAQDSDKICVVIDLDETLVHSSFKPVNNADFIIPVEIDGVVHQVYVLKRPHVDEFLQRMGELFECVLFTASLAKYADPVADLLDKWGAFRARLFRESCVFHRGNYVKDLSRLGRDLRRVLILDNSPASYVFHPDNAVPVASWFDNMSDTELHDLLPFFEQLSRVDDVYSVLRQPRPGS
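Times: enzyme reaction 45 min at room temperature, colour 5 min, stabilisation 30 min. Material: SCP-1 catalytic fragment, aa 76-261. Medium: Acidic Tris acetate buffer with magnesium and detergent. Signal: colorimetric free-phosphate detection, absorbance 630 nm. Read-out basis: % inhibition of SCP-1 phosphate liberation. Reagent: Phosphorylated 17-residue peptide substrate.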
LMPTP inh: LMPTP phosphatase inhibitors, primary screen, biochemical, fluorescence intensity, uHTS; Low molecular weight phosphotyrosine protein phosphatase (Homo sapiens), P24666; recombinant LMPTP-A, OMFP fluorogenic substrate; inhibition, % at 20 µM; hit rate 0.22% among 360,000;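 active = compounds that cut the enzyme signal by at least half of the control window in the single-dose screen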
Target sequence (P24666 whole entry, looked up): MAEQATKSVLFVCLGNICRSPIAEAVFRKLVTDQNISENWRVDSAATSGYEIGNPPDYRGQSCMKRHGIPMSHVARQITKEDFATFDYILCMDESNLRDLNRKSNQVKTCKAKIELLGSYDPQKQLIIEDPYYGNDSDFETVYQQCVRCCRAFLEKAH
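Buffer or medium: Bis-Tris pH 6.0, DTT, detergent; Assay system: LMPTP-A enzyme; Quantity: 0.625 nM enzyme; Detection: endpoint fluorescence intensity; Times: 50 min dark incubation at room temperature; Controls: substrate-only low control, DMSO enzyme-plus-substrate high control; Doses: single 20 µM dose; Read-out: percent inhibition versus substrate-only and uninhibited controls; Reagent: 400 µM OMFP.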
Each line names hits and unclear results; the compound was inactive in the other large screens. This is a sample that favours compounds with a hit; in the whole collection about 1.7% have one here.

O=C1C=CC(=O)c2c(O)c(CO)c(CO)c(O)c21	DNMT1 block 114.0, SUMO1 PPI mod 118.1, STEP block 94.3, Scp-1 inhibitor 84.7, LMPTP inh 93.0
COc1ccc2cc1Oc1ccc(cc1)C[C@H]1c3c(cc(OC)c4c3Oc3c(ccc5c3[C@H](C2)N(C)CC5)O4)CCN1C	LMPTP inh 68.4
O=C(CCCN1C(=O)/C(=C\c2cccc(Br)c2)SC1=S)Nc1ccc(C(=O)O)cc1	none (no result: Scp-1 inhibitor)
CN(C)/C=C/C(=O)c1ccc(OCCN(C)c2ccccn2)cc1	LMPTP inh 51.2
CSc1ccc(C2=C/C(=C3/SC(=S)NC3=O)c3ccccc3O2)cc1	DNMT1 block 70.3
Brc1cccc(-c2nc(-c3ccncc3)no2)c1	none
Nc1ccc2c(c1)C(=O)C(=O)c1ccccc1-2	DNMT1 block 120.0, SUMO1 PPI mod 48.0, STEP block 58.7
Nc1ccc(-c2c3ccc(=O)cc-3oc3cc(O)ccc23)cc1C(=O)O	DNMT1 block active
Cc1cccc(C)c1NC(=O)C1c2cccc[n+]2CC(=O)N1Cc1ccc2c(c1)OCO2 (stereo unspecified)	none
CN(C)CCNc1ccc2nnn3c4ccc(O)cc4c(=O)c1c23	DNMT1 block 52.6
Cc1ccc(OCC(=O)NCCNC(=O)c2ccc(C)nc2)cc1	none
COc1ccc(NS(=O)(=O)c2ccc(C(=O)NCC3(N4CCOCC4)CCCCC3)cc2)cc1	SUMO1 PPI mod 40
CCN(CC(=O)NCc1cccs1)C(=O)/C=C/c1cc(Br)ccc1OC(F)F	none
CSc1ccc(CCCCCCOC(=O)C(C)(C)C)cc1	none
O=C1C(Nc2ccc(O)cc2)=C/C(=N/S(=O)(=O)c2cccs2)c2ccccc21	DNMT1 block 67, SUMO1 PPI mod 52
Cc1ccc(Cl)cc1Nc1nc(-c2sc(NC(=O)c3ccco3)nc2C)cs1	none
O=C(OCc1ccccc1)/C(=C/c1cccc2ccccc12)NC(=O)c1ccccc1	none
O=[N+]([O-])c1ccc(Cl)c(S(=O)(=O)Nc2ccc(-c3ccc(N4CCOCC4)nn3)cc2)c1	none
COC(=O)C1=C(COc2ccccc2)NC(=O)NC1c1ccc(Br)cc1 (stereo unspecified)	SUMO1 PPI mod 75.5
COC(=O)/C(=C\Nc1ccc(Cl)cc1Cl)NC(=O)c1ccc(OC)cc1	SUMO1 PPI mod 39.6
CC(C)=C1CCC(C)CC1=NNC(N)=S (stereo unspecified)	Scp-1 inhibitor 56
CC(=O)Nc1ccc(S(=O)(=O)N2CCN(c3nc(NC4CCCC4)c4ccccc4n3)CC2)cc1	LMPTP inh 63.0
Cc1ccc(C2CC(=O)N3CN(c4ccc(Br)cc4)CSC3=C2C#N)o1 (stereo unspecified)	DNMT1 block 101
Cc1ccc(C(=O)ONc2ccc(N=NC(=O)c3ccccc3O)cc2)cc1	STEP block 77, Scp-1 inhibitor 110, LMPTP inh 78
CCN(CC)c1ccc2cc(C(C)=O)c(=O)oc2c1	none
COc1ccc(S(=O)(=O)N2CCC3(CC2)CC(=O)c2ccccc2O3)cc1C	none
COC(=O)CCNC(=O)c1ccc2nc(Cc3ccc(OC)cc3)oc2c1	none
O=C(Cn1nc(-c2ccccc2)ccc1=O)N1CCCCC1	none
COc1cccc(NC(=O)C2(C)CCCN2C(=O)C(C)C)c1OC (stereo unspecified)	none (no result: Scp-1 inhibitor)
Cc1oc2c(c1C(=O)c1ccccc1)C(=O)C(=O)c1ccccc1-2	DNMT1 block 93.3, SUMO1 PPI mod 36.9
Cc1ccc(NCCN(C)C)c2c(=O)c3cc(O)ccc3sc12	DNMT1 block 57.3
O=C(O)c1cc(C(=O)O)cc(-c2ccc(/C=c3/sc4nc5ccccc5n4c3=O)o2)c1	Scp-1 inhibitor 69.7 (no result: DNMT1 block, SUMO1 PPI mod, STEP block, LMPTP inh)
COc1ccc(O)c(C(=O)c2cc(SCC(=O)O)c3nc4sc5c(c4c(=O)n3c2)CCCC5)c1	SUMO1 PPI mod 42.4
COC(=O)c1c[nH]c2c1-c1cc(C(=O)OCc3ccccc3)n(S(=O)(=O)c3ccc(C)cc3)c1C(=O)C2=O	DNMT1 block 96.2, LMPTP inh 60.3
CCCCNC(=O)C1(C)CCN1C(=O)c1sccc1C (stereo unspecified)	none (no result: Scp-1 inhibitor)
CC(=O)Nc1ccc(NC(=O)c2cc(-c3cc(C)c(C)cc3O)n[nH]2)cc1	SUMO1 PPI mod 39.7
CCOC(=O)c1cc(-c2cccc(O)c2)oc1C	none (no result: DNMT1 block, STEP block, Scp-1 inhibitor)
COc1ccc(Cl)cc1C(=O)NNC(=O)CNC(=O)c1ccc(C)s1	none
COc1cccc(CC(CC(=O)O)C(=O)Nc2cc(C)ccc2C)c1 (stereo unspecified)	none
Cc1ncc(C[n+]2ccc(C)c(C)c2)c(N)n1	none
C=C(C)C(=O)Nc1ccc2c(c1)OCCOCCOCCO2	DNMT1 block 89.5, SUMO1 PPI mod 57.4, STEP block 63.5, Scp-1 inhibitor 96.9
O=C(O)c1ccccc1NS(=O)(=O)c1cccc(C(F)(F)F)c1	none
Cc1cc(N/N=C/c2ccc(O)cc2)c2cccc(C)c2n1	LMPTP inh 57.4
COc1cc(-c2nnc3n2CCCCC3)cc(OC)c1OC	none
Cn1cnnc1SCC(=O)Nc1ccc(OCc2ccccc2)cc1	SUMO1 PPI mod 67
Nc1c(C(=O)NCc2ccco2)sc2nc3c(cc12)C(=O)CCC3	Scp-1 inhibitor 74
CC(Sc1nnc2ccccn12)C(=O)Nc1ccc2c(c1)OCCO2 (stereo unspecified)	SUMO1 PPI mod 104
Cc1cc(N/N=C/c2ccc(N(C)C)cc2)c2ccccc2n1	none
COc1ccc(Cl)cc1Nc1nc(-c2sc(NC(=O)CC(C)C)nc2C)cs1	SUMO1 PPI mod 54.9
Cc1cccc(NC(=O)CN2CCN(C(=O)CN3C(=O)NC4(CCCCC4C)C3=O)CC2)c1C (stereo unspecified)	none
Cc1ccc(S(=O)(=O)Cc2ccc(C(=O)OCc3ccccc3)cc2)cc1	none
CN(C)CCN1C(=O)c2cccc3cc([N+](=O)[O-])cc(c23)C1=O	DNMT1 block 69
CC(=O)Oc1cc(C(=O)OCC(=O)N2CCc3ccccc3C2)cc(OC(C)=O)c1OC(C)=O	Scp-1 inhibitor 53.4
O=C1Nc2ccccc2C1(c1ccccc1)c1ccccc1	none
O=C(Nc1ccc2c(c1)OCO2)c1cc(C2CCCCN2C(=O)c2ccc(Cl)cc2)on1 (stereo unspecified)	none (no result: Scp-1 inhibitor)
COc1ccc2cc1Oc1ccc(cc1)CC1c3c(cc(OC)c4c3Oc3cc5c(cc3O4)CCNC5C2)CCN1C (stereo unspecified)	LMPTP inh 77.2
CN(C)CCNc1cccc2sc3ccc(O)cc3c(=O)c12	DNMT1 block 56.1 (no result: Scp-1 inhibitor)
C[C@H](NC(=O)c1cc2c(cn1)[nH]c1ccccc12)C(=O)O	STEP block 90.3

High-throughput results: PubChem, Sanford-Burnham Center for Chemical Genomics
